# According to PubChem BioAssay AID624466 (The Scripps Research Institute Molecular Screening Center, 2012):
# In all, about 360,000 compounds went through this assay and about 5,400 (1.5%) were called active. The entries come from a sample that favours actives as a whole. A number with no mark means an inactive call.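 Rule for the calls: active = inhibition above a per-plate cutoff, the mean inhibition of test compounds on that plate plus 3 SD (cut at about 49% in these data); inactive = the rest.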
# Biological target: Trace amine-associated receptor 1 (Homo sapiens) (UniProt Q96RJ0)
# Assay: human TAAR1 antagonists, primary screen, Fluo-8 calcium fluorescence, CHO RD-HGA16 cells (AID 624466);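 note: 0% = DMSO plus EC80 beta-PEA response and 100% = DMSO alone without agonist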
# Conditions: CHO RD-HGA16 TAAR1, Fluo-8 calcium fluorescence, antagonist; at 3 µM; active compounds read high
# Summary of the method: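 Material: RD-HGA16 CHO cells with stable hTAAR1 and Gα16; Dosing: single nominal final test compound concentration of 3 µM; Schedule: seeding 17-24 h prior, 75-min 37 °C, 30-min RT dye loading; Detection: kinetic Fluo-8 calcium fluorescence measurement; Measure: % inhibition from peak post-agonist over basal fluorescence ratio; Benchmarks: vehicle and agonist controls.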
# Sequence of Trace amine-associated receptor 1 (Homo sapiens) (Q96RJ0 whole entry, looked up): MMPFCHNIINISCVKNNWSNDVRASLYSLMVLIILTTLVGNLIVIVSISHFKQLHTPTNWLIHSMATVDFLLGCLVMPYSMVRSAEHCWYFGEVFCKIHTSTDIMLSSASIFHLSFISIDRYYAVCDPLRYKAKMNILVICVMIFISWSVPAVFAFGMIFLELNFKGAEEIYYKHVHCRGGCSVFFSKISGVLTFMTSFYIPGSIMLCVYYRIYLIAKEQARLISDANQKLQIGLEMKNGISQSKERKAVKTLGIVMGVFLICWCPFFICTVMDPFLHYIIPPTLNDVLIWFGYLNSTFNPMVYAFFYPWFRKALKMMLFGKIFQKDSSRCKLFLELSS
row,SMILES,inhibition
1,CCOc1ccccc1NC(=S)NC(=O)CCc1ccccc1,-0.27%
2,CCOc1ccc(C(=O)NC(=S)Nc2ccc(N3CCOCC3)c(Cl)c2)cc1[N+](=O)[O-],51.3% (active)
3,COc1ccc(-c2ccc3c(n2)CCCN3S(=O)(=O)c2ccc(C)cc2)cc1,24%
4,CCCCNC(=O)C[C@@H]1C[C@@]2(C(=O)OCC)CCC=C2N(Cc2cccc3ccccc23)C1=O,-3.28%
5,COc1ccc2[nH]c3c(c2c1)CCN1C(=O)C(CC(=O)NCCc2ccccn2)C[C@H](C(=O)N2CCOCC2)[C@@]31C (stereo partly drawn),3.09%
6,CC(C)CC(=O)NC(=S)NCc1ccccc1,-16.9%
7,COC(=O)C1=C(C)N(Cc2ccc(C(F)(F)F)cc2)C(=NCc2ccccc2)NC1c1ccccc1C(F)(F)F (stereo not drawn),-9.36%
8,O=C(NCCN1C(=O)S/C(=C\c2cccnc2)C1=O)c1ccc(S(=O)(=O)N2CCCC2)cc1,49.1% (active)
9,COc1ccc2c(c1)C(SCC(=O)NCc1ccccc1)CC(C)(C)O2 (stereo not drawn),13%
10,CC(C)(C)NC(=O)C(CCc1ccccc1)n1c(=O)c(-c2ccccc2)nc2ccccc21 (stereo not drawn),-53.9%
11,Cc1cc2c(nc1C)CCCN2C,0.43%
12,COc1ccc(CNC(=O)[C@H](Cc2c[nH]c3ccccc23)NC(C)=O)cc1OC,-1.22%
13,C[C@H](NC(=O)[C@@H]1CCCN1C(=O)[C@@H]1CCCN1C(=O)c1ccccc1)c1ccccc1,2.01%
14,CC(C)(CCl)C(=O)Nc1ccc(Sc2ccc(F)cc2)cc1,57.9% (active)
15,N#Cc1ccc(C(c2nnnn2CCc2ccccc2)N2CCCCCC2)cc1 (stereo not drawn),19.8%
16,COc1ccc(Nc2ncc(C(=O)N3CCN(c4ccccc4OC)CC3)c3ccccc23)cc1,49.5% (active)
17,CCc1ccc2c(c1)NC(=O)C2(C)Cc1ccc(OC(F)(F)F)cc1 (stereo not drawn),55.2% (active)
18,Cc1ccc(CNC(=O)CCS(=O)(=O)c2ccc3c(c2)CC(C)N3C(=O)C2CC2)o1 (stereo not drawn),-23.9%
19,Cn1c(=O)c2ccccc2n(CC(=O)Nc2ccc3c(c2)OCCO3)c1=O,-4.86%
20,S=C(Nc1ccc(Br)cc1)NC1CCN(Cc2ccccc2)CC1,51.4% (active)
21,COC(=O)C1=C(C)N(Cc2ccccc2C(F)(F)F)C(=NCC2CC2)NC1c1cccc(Cl)c1 (stereo not drawn),1.62%
22,COc1ccc2nc3n(c(=O)c2c1)-c1ccc(Cl)cc1C(=O)NC3Cc1ccccc1 (stereo not drawn),25.3%
23,CC(=O)NC(=S)NNC(=O)c1ccc(Br)cc1,25.8%
24,Cc1ccc(CNC(=O)c2ccccc2CCc2ccccc2)cc1,49.7% (active)

row,SMILES,inhibition
1,Cc1ccc(O)c(NC(=S)NC(=O)COc2ccc(Br)cc2)c1,98.5% (active)
2,COc1ccc(C(=O)C(C)OC(=O)c2cccc(S(=O)(=O)Nc3c(C)n(C)n(-c4ccccc4)c3=O)c2)cc1 (stereo not drawn),-15.1%
3,CC(C)(C)n1ncc2c(=O)n(Cc3ccc(Cl)cc3)cnc21,18.1%
4,Nc1[nH]c(C(=O)c2ccccc2)c(-c2ccc(Cl)cc2Cl)c1C(=O)c1ccccc1,-37.8%
5,O=C(Nc1ccc(F)cc1)C(CCc1ccccc1)N1CCN(CC(=O)N2CCCC2)CC1 (stereo not drawn),4.42%
6,Cc1cccc(N(C)C(=O)CN2C(=O)COc3ccc(S(=O)(=O)N4CCCCCC4)cc32)c1,28.5%
7,O=C(NCCc1ccc(Cl)cc1)C1CCCN1C(=O)NCc1ccccc1 (stereo not drawn),-9.56%
8,Cc1cc(C(C)(C)C)oc1C(=O)N(CC(=O)NC1CCCC1)Cc1ccc(Cl)cc1,56.4% (active)
9,Cc1cc(=O)[nH]c2nnnn12,-7.21%
10,COc1cc(OC)cc(-c2c(C#Cc3ccsc3)c3cc(-c4ccc(OC)cc4F)ccc3n2C)c1,10.3%
11,Cc1ccnc(NC(=O)C2CCN(S(=O)(=O)c3c(C)c(C)cc(C)c3C)CC2)c1,50% (active)
12,CCC1CCCCN1CCNS(=O)(=O)c1ccc2c(c1)CCN2C(C)=O (stereo not drawn),-5.09%
13,CC1CCCCN1C(=S)NCc1ccccc1 (stereo not drawn),-12.2%
14,C[C@H]1CN([C@@H](C)CO)C(=O)CCCn2nncc2CO[C@@H]1CN(C)C(=O)Nc1ccc(N2CCN(C)CC2)cc1,5.42%
15,CC(=O)Nc1ccc(NC(=O)COC(=O)C2CCC(C(C)(C)C)CC2)cc1 (stereo not drawn),65.2% (active)
16,O=C(O)Cn1cnc2c(NCc3ccccc3)ncnc21,-23.5%
17,CN(Cc1ccccc1)C(=O)COC(=O)c1ccccc1Nc1ccccc1,22.9%
18,CC12CCC(=O)N1C(C(=O)NCCN1C(=O)S/C(=C\c3ccccc3F)C1=O)CS2 (stereo not drawn),-27.9%
19,COc1ccccc1N1CC(C(=O)NCCN2C(=O)S/C(=C\c3cccnc3)C2=O)CC1=O (stereo not drawn),-4.74%
20,Cc1ccc(NC(=O)COC(=O)CNC(=O)c2ccc(Cl)cc2Cl)cc1S(=O)(=O)N1CCOCC1,-20.3%
21,CSc1ccccc1C(=O)OCC(=O)N1CCN(C(C)=O)CC1,-1.96%
22,COc1ccc(C2=NS(=O)(=O)N(C)C(C(=O)N(C)Cc3ccccc3)=C2)cc1,11.5%
23,O=C(c1ccco1)N1CCN(C(=O)C2CCCN(S(=O)(=O)c3cccc4nsnc34)C2)CC1 (stereo not drawn),8.68%
24,CCCCn1nnnc1C(c1cc2ccccc2o1)N(C)Cc1ccc(Cl)c(Cl)c1 (stereo not drawn),-19.1%

row,SMILES,inhibition
1,Cc1ccc2nc(-c3ccc(NC(=O)c4cccnc4)cc3)oc2c1,45.9%
2,COc1ccc(-c2ccccc2C2Cc3nnccc3CN2C(=O)Nc2ccccc2)cc1 (stereo not drawn),-11.4%
3,Cc1nnsc1S(=O)(=O)Cc1ccccc1Cl,-3.1%
4,CC(=N\NC(=O)c1cc(Br)ccc1O)/C(=N/O)C(=O)Nc1ccccc1,-8.22%
5,COc1ccc2[nH]c(C(=O)N/N=C/c3cc(OC)c(OC)c(OC)c3)cc2c1,50.5% (active)
6,O=C(O)C1C2C=CC(O2)C1C(=O)Nc1ccccn1 (stereo not drawn),13.6%
7,O=c1[nH]c(CSc2ncc(-c3ccc(F)cc3)n2Cc2ccco2)nc2ccccc12,67.8% (active)
8,CC1=NOC(=O)/C1=C\c1ccccc1,-15%
9,C=CCN=C1NC(c2cccc(C(F)(F)F)c2)C(C(=O)OC)=C(C)N1C (stereo not drawn),5.15%
10,COc1ccccc1CCNS(=O)(=O)c1cn(C)nc1C,-36.9%
11,Cc1c(C(=O)NCc2ccccc2)cnn1-c1ccccc1,-4.01%
12,COC(=O)[C@]12CCCCC=C1N(Cc1ccc3c(c1)OCO3)C(=O)[C@H](CC(=O)NCc1cccs1)C2,21.1%
13,CC(C)(O)C1=C[N+](=O)CC=C1,2.41%
14,COC(=O)C[C@@H]1C=C[C@@H](NC(=O)c2ccc3c(c2)OCO3)[C@@H](CO)O1,8.18%
15,CC(C)CN1C(=O)CN(S(C)(=O)=O)CC1(C)C(=O)NCc1ccccc1 (stereo not drawn),-16.9%
16,CC1(C(=O)NCc2ccccc2)CSCC(=O)N1CCCN1CCOCC1 (stereo not drawn),-18.5%
17,CCCNC(=O)C1CC(=O)N(c2ccc(OCC(=O)Nc3cccc(C)c3C)cc2)C1 (stereo not drawn),-17.9%
18,COc1ccc(CCNC2=C(Cl)C(=O)N(Cc3ccccc3)C2=O)cc1OC,63% (active)
19,O=C(NCCN1CCOCC1)[C@H](Cc1ccccc1)N1C(=O)c2ccccc2C1=O,-8.4%
20,CCOCCn1c(-c2ccccc2)nc2ccccc21,-32.8%
21,C(#CCN1CCOCC1)CCCN1CCOCC1,-21.3%
22,Cc1ccc(NC(=O)c2ccc(CSc3ncnc4nc[nH]c34)cc2)c(C)c1,56.7% (active)
23,Cc1ccc2nc(CN(C)C(=O)[C@@H](Cc3ccccc3)NC(=O)[C@H]3O[C@@H](n4ccc(=O)[nH]c4=O)[C@H](O)[C@@H]3O)[nH]c2c1,-7.68%
24,Nc1[nH]c(C(=O)c2ccccc2)c(-c2ccncc2)c1C(=O)NCc1cccc2ccccc12,36.1%

row,SMILES,inhibition
1,C[C@@H]1CN([C@H](C)CO)S(=O)(=O)c2ccc(C#C[C@@H](C)O)cc2O[C@@H]1CN(C)Cc1ccc(-c2ccccc2)cc1,-12.7%
2,Nc1nonc1-n1nnc(C(=O)N/N=C/c2c[nH]c3ccccc23)c1-c1ccccc1,59% (active)
3,Cc1ccc(C(=O)N/C(=C\c2cn(S(=O)(=O)N(C)C)c3ccccc23)C(=O)N2CCCC2)cc1,39.7%
4,CCOc1ccccc1N1CN(Cc2ccccc2)CNC1=S,-9.06%
5,c1ccc(Nc2nc(N3CCOCC3)c3ccccc3n2)cc1,74.1% (active)
6,NC(=O)C1=C[C@H](c2csc3ccccc23)C[C@H](OCc2ccc(CO)cc2)O1,49.7% (active)
7,COc1ccc(CCNC(=O)c2nnc(CS(=O)(=O)c3ccccc3)o2)cc1OC,-2.06%
8,Cc1ccccc1-n1nnc2c(=O)oc3ccccc3c21,-7.09%
9,CN(CC(=O)Nc1ccccc1Cl)C(=O)c1ccccc1SCC(=O)N1CCCC1,-6.53%
10,COC(=O)[C@]12C[C@H](CC(=O)NCCCCc3ccccc3)C(=O)N(Cc3ccc4c(c3)OCO4)C1=C[C@H](C(C)(C)C)O[C@@H]2C,-5.78%
11,Cc1nc2ccc(NC(=O)N3CCC(c4ccccc4)C3)cc2nc1C (stereo not drawn),-3.01%
12,CCC(c1nnnn1Cc1ccco1)N(CCc1ccccc1)Cc1cc2ccc(OC)cc2[nH]c1=O (stereo not drawn),85.2% (active)
13,CC(C)C1Cc2[nH][nH]c(=O)c2C(c2ccc(Cl)cc2)O1 (stereo not drawn),-21.6%
14,O=c1onc(-c2c(F)cccc2F)n1-c1ccccc1Cl,4.53%
15,Cc1ccc(C(=O)Nc2ccc(C)c(S(=O)(=O)N(C)C)c2)s1,11.3%
16,CCOc1ccc(CNC(=O)CCC(=O)N2CCSc3ccccc32)cc1,-0.53%
17,COc1cc(C(C(=O)NC2CCCC2)N(Cc2ccccc2)C(=O)c2snc(C(N)=O)c2N)ccc1O (stereo not drawn),23.1%
18,FC(F)Oc1ccc(NC(=S)NCc2ccco2)cc1Cl,36.8%
19,Cc1ccccc1NC(=O)Cc1nc(COC(=O)c2cccnc2Cl)cs1,10.4%
20,O=C(O)c1ccc(-n2cccc2)cc1O,6.36%
21,NC(=O)c1ccsc1NC(=O)COC(=O)COc1ccc(C=O)cc1,24.6%
